# Experimental data published in ChEMBL document CHEMBL1121848, “Inactivation of trypsin-like proteases by depsipeptides of p-guanidinobenzoic acid” (J Med Chem, 1981).
# Test system: not listed separately
# Assay: Second order rate constant was determined in the inactivation of trypsin
# Summary of the method: (§1)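 Trypsin or human plasma kallikrein (10^-6 to 10^-9 M final) was inactivated at 25 °C by ester in water (10^-3 to 10^-6 M final) in 50 mM Pipes, pH 7.0, with 200 mM NaCl. Activity decayed first-order. Individual constants k_2 (min⁻¹) and K_m (M) were resolved for each enzyme.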
row,SMILES,k2
1,CC(=O)O.CC(OC(=O)c1ccc(NC(=N)N)cc1)C(=O)NC(Cc1ccccc1)C(N)=O (centres undefined),3.7 min⁻¹
2,CC(=O)O.C[C@H](NC(=O)COC(=O)c1ccc(NC(=N)N)cc1)C(=O)N[C@@H](Cc1ccccc1)C(N)=O,0.748 min⁻¹
3,CC(=O)O.CCOC(=O)c1ccc(NC(=N)N)cc1,1.89 min⁻¹
4,CC(=O)O.N=C(N)Nc1ccc(C(=O)OCC(=O)NCC(=O)NCC(N)=O)cc1,0.832 min⁻¹
5,CC(=O)O.CC(C)C(NC(=O)COC(=O)c1ccc(NC(=N)N)cc1)C(N)=O (centres undefined),0.74 min⁻¹
6,CC(=O)O.N=C(N)Nc1ccc(C(=O)OCC(=O)NC(Cc2ccccc2)C(N)=O)cc1 (centres undefined),3.24 min⁻¹
7,CC(=O)O.N=C(N)Nc1ccc(C(=O)OCC(N)=O)cc1,0.523 min⁻¹
8,CC(=O)O.N=C(N)Nc1ccc(C(=O)OCC(=O)N[C@@H](Cc2ccccc2)C(=O)N2CCC[C@H]2C(N)=O)cc1,1.27 min⁻¹

# Target: Acrosin (Sus scrofa) (UniProt P08001)
# Sequence (P08001 whole entry, looked up): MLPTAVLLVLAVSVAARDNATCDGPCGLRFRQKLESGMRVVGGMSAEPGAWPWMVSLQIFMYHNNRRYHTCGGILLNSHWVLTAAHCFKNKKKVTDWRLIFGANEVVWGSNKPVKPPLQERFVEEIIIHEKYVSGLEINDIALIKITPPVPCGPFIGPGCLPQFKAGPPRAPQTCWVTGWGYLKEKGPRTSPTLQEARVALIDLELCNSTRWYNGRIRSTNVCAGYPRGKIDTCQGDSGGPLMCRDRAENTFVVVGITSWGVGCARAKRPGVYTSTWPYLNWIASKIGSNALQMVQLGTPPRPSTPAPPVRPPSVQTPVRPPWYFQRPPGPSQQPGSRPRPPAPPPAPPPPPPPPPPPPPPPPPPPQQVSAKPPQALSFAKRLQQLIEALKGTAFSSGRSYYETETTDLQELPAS
# Assay: Compound was evaluated for the reactivity in the inactivation of trypsin like boar acrosin
row,SMILES,Reactivity
1,CC(=O)O.CCOC(=O)c1ccc(NC(=N)N)cc1,200000
2,CC(=O)O.CC(C)C(NC(=O)COC(=O)c1ccc(NC(=N)N)cc1)C(N)=O (centres undefined),114000
3,CC(=O)O.N=C(N)Nc1ccc(C(=O)OCC(=O)NC(Cc2ccccc2)C(N)=O)cc1 (centres undefined),207000
4,CC(=O)O.N=C(N)Nc1ccc(C(=O)OCC(N)=O)cc1,117000

# Test system: Plasminogen
# Assay: Compound was evaluated for the reactivity in the inactivation of trypsin like enzyme plasmin
# Summary of the method: (§2)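 Each enzyme (10^-6 to 10^-9 M final) was incubated at 25 °C with inhibitor dissolved in water (10^-3 to 10^-6 M final) in 50 mM Pipes, pH 7.0, with 200 mM NaCl. Loss of activity was treated as first-order to give k_app. Reactivity was k_app divided by inhibitor concentration.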
row,SMILES,Reactivity
1,CC(=O)O.CC(OC(=O)c1ccc(NC(=N)N)cc1)C(=O)NC(Cc1ccccc1)C(N)=O (centres undefined),743
2,CC(=O)O.CC(C)C(NC(=O)COC(=O)c1ccc(NC(=N)N)cc1)C(N)=O (centres undefined),441
3,CC(=O)O.N=C(N)Nc1ccc(C(=O)OCC(=O)NC(Cc2ccccc2)C(N)=O)cc1 (centres undefined),753
4,CC(=O)O.N=C(N)Nc1ccc(C(=O)OCC(N)=O)cc1,644

# Test system: not listed separately
# Assay: Second order rate constant was determined in the inactivation of HPK
# Summary of the method: as §1
row,SMILES,k2
1,CC(=O)O.CC(OC(=O)c1ccc(NC(=N)N)cc1)C(=O)NC(Cc1ccccc1)C(N)=O (centres undefined),0.1 min⁻¹
2,CC(=O)O.C[C@H](NC(=O)COC(=O)c1ccc(NC(=N)N)cc1)C(=O)N[C@@H](Cc1ccccc1)C(N)=O,0.84 min⁻¹
3,CC(=O)O.N=C(N)Nc1ccc(C(=O)OCC(=O)NCC(=O)NCC(N)=O)cc1,0.344 min⁻¹
4,CC(=O)O.CC(C)C(NC(=O)COC(=O)c1ccc(NC(=N)N)cc1)C(N)=O (centres undefined),0.87 min⁻¹
5,CC(=O)O.N=C(N)Nc1ccc(C(=O)OCC(=O)NC(Cc2ccccc2)C(N)=O)cc1 (centres undefined),0.74 min⁻¹
6,CC(=O)O.N=C(N)Nc1ccc(C(=O)OCC(N)=O)cc1,1.25 min⁻¹
7,CC(=O)O.N=C(N)Nc1ccc(C(=O)OCC(=O)N[C@@H](Cc2ccccc2)C(=O)N2CCC[C@H]2C(N)=O)cc1,0.83 min⁻¹

# Target: Urokinase-type plasminogen activator (Homo sapiens) (UniProt P00749)
# Assay: Compound was evaluated for the reactivity in the inactivation of trypsin like Urokinase-type plasminogen activator
# Summary of the method: as §2
row,SMILES,Reactivity
1,CC(=O)O.CC(OC(=O)c1ccc(NC(=N)N)cc1)C(=O)NC(Cc1ccccc1)C(N)=O (centres undefined),32
2,CC(=O)O.CCOC(=O)c1ccc(NC(=N)N)cc1,11
3,CC(=O)O.CC(C)C(NC(=O)COC(=O)c1ccc(NC(=N)N)cc1)C(N)=O (centres undefined),5
4,CC(=O)O.N=C(N)Nc1ccc(C(=O)OCC(=O)NC(Cc2ccccc2)C(N)=O)cc1 (centres undefined),21
5,CC(=O)O.N=C(N)Nc1ccc(C(=O)OCC(N)=O)cc1,300

# Target: Plasma kallikrein (Homo sapiens) (UniProt P03952)
# Sequence (P03952 whole entry, looked up): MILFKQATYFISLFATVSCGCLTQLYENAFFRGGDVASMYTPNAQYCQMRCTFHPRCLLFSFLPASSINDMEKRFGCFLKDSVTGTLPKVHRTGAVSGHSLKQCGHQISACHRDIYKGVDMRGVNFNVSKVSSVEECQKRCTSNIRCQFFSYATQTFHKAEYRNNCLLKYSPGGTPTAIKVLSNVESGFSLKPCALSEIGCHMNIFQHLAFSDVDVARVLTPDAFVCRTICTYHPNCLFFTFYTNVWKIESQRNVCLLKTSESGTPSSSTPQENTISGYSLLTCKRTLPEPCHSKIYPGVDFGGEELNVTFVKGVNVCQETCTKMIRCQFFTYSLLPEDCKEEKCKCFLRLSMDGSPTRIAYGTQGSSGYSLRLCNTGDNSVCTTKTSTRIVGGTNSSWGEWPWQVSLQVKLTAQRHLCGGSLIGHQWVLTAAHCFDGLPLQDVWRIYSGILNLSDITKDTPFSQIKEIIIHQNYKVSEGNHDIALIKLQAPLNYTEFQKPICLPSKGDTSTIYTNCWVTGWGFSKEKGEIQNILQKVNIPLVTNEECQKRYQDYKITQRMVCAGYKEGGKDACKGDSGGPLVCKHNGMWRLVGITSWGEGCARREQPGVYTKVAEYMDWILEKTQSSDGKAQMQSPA
# Assay: Compound was evaluated for the reactivity in the inactivation of trypsin like enzyme Human plasma Kallikrein
row,SMILES,Reactivity
1,CC(=O)O.CC(OC(=O)c1ccc(NC(=N)N)cc1)C(=O)NC(Cc1ccccc1)C(N)=O (centres undefined),3000
2,CC(=O)O.C[C@H](NC(=O)COC(=O)c1ccc(NC(=N)N)cc1)C(=O)N[C@@H](Cc1ccccc1)C(N)=O,1400
3,CC(=O)O.CCOC(=O)c1ccc(NC(=N)N)cc1,26
4,CC(=O)O.N=C(N)Nc1ccc(C(=O)OCC(=O)NCC(=O)NCC(N)=O)cc1,2000
5,CC(=O)O.CC(C)C(NC(=O)COC(=O)c1ccc(NC(=N)N)cc1)C(N)=O (centres undefined),2000
6,CC(=O)O.N=C(N)Nc1ccc(C(=O)OCC(=O)NC(Cc2ccccc2)C(N)=O)cc1 (centres undefined),8600
7,CC(=O)O.N=C(N)Nc1ccc(C(=O)OCC(N)=O)cc1,2800
8,CC(=O)O.N=C(N)Nc1ccc(C(=O)OCC(=O)N[C@@H](Cc2ccccc2)C(=O)N2CCC[C@H]2C(N)=O)cc1,2600

# Test system: not listed separately
# Assay: Compound was evaluated for the reactivity in the inactivation of trypsin like enzyme
# Summary of the method: as §2
row,SMILES,Reactivity
1,CC(=O)O.CC(OC(=O)c1ccc(NC(=N)N)cc1)C(=O)NC(Cc1ccccc1)C(N)=O (centres undefined),14200
2,CC(=O)O.C[C@H](NC(=O)COC(=O)c1ccc(NC(=N)N)cc1)C(=O)N[C@@H](Cc1ccccc1)C(N)=O,13400
3,CC(=O)O.CCOC(=O)c1ccc(NC(=N)N)cc1,259
4,CC(=O)O.N=C(N)Nc1ccc(C(=O)OCC(=O)NCC(=O)NCC(N)=O)cc1,10200
5,CC(=O)O.CC(C)C(NC(=O)COC(=O)c1ccc(NC(=N)N)cc1)C(N)=O (centres undefined),11200
6,CC(=O)O.N=C(N)Nc1ccc(C(=O)OCC(=O)NC(Cc2ccccc2)C(N)=O)cc1 (centres undefined),46000
7,CC(=O)O.N=C(N)Nc1ccc(C(=O)OCC(N)=O)cc1,17000
8,CC(=O)O.N=C(N)Nc1ccc(C(=O)OCC(=O)N[C@@H](Cc2ccccc2)C(=O)N2CCC[C@H]2C(N)=O)cc1,32000
